Active and inactive are the calls of the source. No cut-off for these calls is given here.
What was measured:
Escherichia coli [1] = assay: Antibacterial activity against Escherichia coli CECT 100 assessed as inhibition of microbial growth at 125 ug/ml incubated for 18 hrs by 2-fold microtiter broth dilution method; type: functional, organism-based
Procedure, shortened: (§1)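 Compounds in DMSO, ten 2-fold serial dilutions (125 down to 0.24 µg/mL tested). Bacteria at OD620 = 0.001 in Nutrient Broth mixed 1:1 with dilutions. Incubated overnight (18 h) at 28°C or 37°C according to strain. Growth read turbidimetrically at OD620. MIC is the lowest concentration giving complete growth inhibition. Triplicate runs. Tetracycline as reference.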

Bacillus subtilis [2] = assay: Antibacterial activity against Bacillus subtilis CECT 35 assessed as inhibition of microbial growth at 125 ug/ml incubated for 18 hrs by 2-fold microtiter broth dilution method; type: functional, organism-based; procedure, shortened: as §1
Enterococcus faecalis [3] = assay: Antibacterial activity against Enterococcus faecalis CECT 481 assessed as inhibition of microbial growth at 125 ug/ml incubated for 18 hrs by 2-fold microtiter broth dilution method; type: functional, organism-based; procedure, shortened: as §1
Salmonella typhi [4] = assay: Antibacterial activity against Salmonella typhi CECT 409 assessed as inhibition of microbial growth at 125 ug/ml incubated for 18 hrs by 2-fold microtiter broth dilution method; type: functional, organism-based; conditions: Salmonella enterica subsp. enterica serovar Typhi
Procedure, shortened: (§2)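 Compounds in DMSO, ten 2-fold serial dilutions (125 down to 0.24 µg/mL), mixed 1:1 with bacteria in Nutrient Broth at OD620 = 0.001. Incubated overnight (18 h) at 28 or 37 °C depending on strain. Growth read turbidimetrically at OD620; MIC is the lowest concentration completely inhibiting growth, per CLSI. Triplicate runs; tetracycline reference.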

Escherichia coli [5] = assay: Antibacterial activity against Escherichia coli CECT 405 assessed as inhibition of microbial growth at 125 ug/ml incubated for 18 hrs by 2-fold microtiter broth dilution method; type: functional, organism-based; procedure, shortened: as §1
Bacillus cereus [6] = assay: Antibacterial activity against Bacillus cereus CECT 148 assessed as inhibition of microbial growth at 125 ug/ml incubated for 18 hrs by 2-fold microtiter broth dilution method; type: functional, organism-based; procedure, shortened: as §1
Staphylococcus aureus [7] = assay: Antibacterial activity against Staphylococcus aureus CECT 86 assessed as inhibition of microbial growth at 125 ug/ml incubated for 18 hrs by 2-fold microtiter broth dilution method; type: functional, organism-based; procedure, shortened: as §1
[8] = system: Pectobacterium carotovorum; assay: Antibacterial activity against Erwinia carotovora CECT 225 assessed as inhibition of microbial growth at 125 ug/ml incubated for 18 hrs by 2-fold microtiter broth dilution method; type: functional, organism-based; procedure, shortened: as §1
Enterococcus faecalis [9] = assay: Antibacterial activity against Enterococcus faecalis CECT 481 assessed as inhibition of microbial growth incubated for 18 hrs by 2-fold microtiter broth dilution method; type: functional, organism-based; conditions: CECT 481, 18 h; procedure, shortened: as §1
Staphylococcus aureus [10] = assay: Antibacterial activity against Staphylococcus aureus CECT 86 assessed as inhibition of microbial growth incubated for 18 hrs by 2-fold microtiter broth dilution method; type: functional, organism-based; conditions: CECT 86, 18 h; procedure, shortened: as §1
[11] = system: Pectobacterium carotovorum; assay: Antibacterial activity against Erwinia carotovora CECT 225 assessed as inhibition of microbial growth incubated for 18 hrs by 2-fold microtiter broth dilution method; type: functional, organism-based; conditions: CECT 225, 18 h; procedure, shortened: as §1
Salmonella typhi [12] = assay: Antibacterial activity against Salmonella typhi CECT 409 assessed as inhibition of microbial growth incubated for 18 hrs by 2-fold microtiter broth dilution method; type: functional, organism-based, Salmonella enterica subsp. enterica serovar Typhi; conditions: Salmonella enterica, CECT 409, 18 h; procedure, shortened: as §2
Bacillus cereus [13] = assay: Antibacterial activity against Bacillus cereus CECT 148 assessed as inhibition of microbial growth incubated for 18 hrs by 2-fold microtiter broth dilution method; type: functional, organism-based; conditions: CECT 148, 18 h; procedure, shortened: as §1
Bacillus subtilis [14] = assay: Antibacterial activity against Bacillus subtilis CECT 35 assessed as inhibition of microbial growth incubated for 18 hrs by 2-fold microtiter broth dilution method; type: functional, organism-based; conditions: CECT 35, 18 h; procedure, shortened: as §1
Escherichia coli [15] = assay: Antibacterial activity against Escherichia coli CECT 100 assessed as inhibition of microbial growth incubated for 18 hrs by 2-fold microtiter broth dilution method; type: functional, organism-based; conditions: CECT 100, 18 h; procedure, shortened: as §1
Escherichia coli [16] = assay: Antibacterial activity against Escherichia coli CECT 405 assessed as inhibition of microbial growth incubated for 18 hrs by 2-fold microtiter broth dilution method; type: functional, organism-based; conditions: CECT 405, 18 h; procedure, shortened: as §1

SMILES	growth inhibition (GI) (Escherichia coli [1])	growth inhibition (GI) (Bacillus subtilis [2])	growth inhibition (GI) (Enterococcus faecalis [3])	growth inhibition (GI) (Salmonella typhi [4])	growth inhibition (GI) (Escherichia coli [5])	growth inhibition (GI) (Bacillus cereus [6])	growth inhibition (GI) (Staphylococcus aureus [7])	growth inhibition (GI) [8]	MIC (Enterococcus faecalis [9]) [µg/mL]	MIC (Staphylococcus aureus [10]) [µg/mL]	MIC [11] [µg/mL]	MIC (Salmonella typhi [12]) [µg/mL]	MIC (Bacillus cereus [13]) [µg/mL]	MIC (Bacillus subtilis [14]) [µg/mL]	MIC (Escherichia coli [15]) [µg/mL]	MIC (Escherichia coli [16]) [µg/mL]
COc1ccc(C2=C(C(=O)c3ccco3)C(=O)O/C2=C\c2ccc(O)c(Br)c2)cc1Br	inactive	inactive	inactive	inactive	inactive	inactive	inactive	inactive	–	–	–	–	–	–	–	–
O=C1O/C(=C\c2ccc(O)c(Br)c2)C(c2ccc(O)c(Br)c2)=C1C(=O)c1ccc(O)cc1	–	–	–	–	–	–	–	–	31.2	31.2	125	31.2	15.6	125	15.6	15.6
COc1c(Br)cc(C2=C(C(=O)c3cc(Br)c(O)c(Br)c3)C(=O)O/C2=C\c2ccc(O)cc2)cc1Br	inactive	inactive	inactive	inactive	inactive	inactive	inactive	inactive	–	–	–	–	–	–	–	–
COc1ccc(C2=C(C(=O)c3ccc(O)cc3)C(=O)O/C2=C\c2ccc(O)c(Br)c2)cc1Br	inactive	inactive	inactive	inactive	inactive	inactive	inactive	inactive	–	–	–	–	–	–	–	–
O=C1O/C(=C\c2cc(Br)c(O)c(Br)c2)C(c2cc(Br)c(O)c(Br)c2)=C1C(=O)c1ccc(O)cc1	–	–	–	–	–	–	–	–	3.9	3.9	125	3.9	3.9	125	> 125	7.81
COc1c(Br)cc(C2=C(C(=O)c3ccco3)C(=O)O/C2=C\c2ccc(O)c(Br)c2)cc1Br	inactive	inactive	inactive	inactive	inactive	inactive	inactive	inactive	–	–	–	–	–	–	–	–
O=C1O/C(=C\c2cc(Br)c(O)c(Br)c2)C(c2cc(Br)c(O)c(Br)c2)=C1C(=O)c1ccc(O)c(Br)c1	–	–	–	–	–	–	–	–	3.9	3.9	125	3.9	3.9	125	> 125	1.95
O=C1O/C(=C\c2ccc(O)cc2)C(c2ccc(O)cc2)=C1C(=O)c1ccco1	–	–	–	–	–	–	–	–	31.2	15.6	> 125	15.6	15.6	> 125	31.2	31.2
COc1ccc(C2=C(C(=O)c3cc(Br)c(O)c(Br)c3)C(=O)O/C2=C\c2ccc(O)c(Br)c2)cc1Br	inactive	inactive	inactive	inactive	inactive	inactive	inactive	inactive	–	–	–	–	–	–	–	–
O=C1O/C(=C\c2cc(Br)c(O)c(Br)c2)C(c2ccc(O)cc2)=C1C(=O)c1cc(Br)c(O)c(Br)c1	–	–	–	–	–	–	–	–	15.6	15.6	125	15.6	15.6	125	> 125	15.6
CN(C)[C@@H]1C(O)=C(C(N)=O)C(=O)[C@@]2(O)C(O)=C3C(=O)c4c(O)cccc4[C@@](C)(O)[C@H]3C[C@@H]12 [TETRACYCLINE]	–	–	–	–	–	–	–	–	0.48	0.24	3.9	7.81	3.9	0.97	3.9	7.81
COc1ccc(C2=C(C(=O)c3ccc(O)cc3)C(=O)O/C2=C\c2ccc(O)c(Br)c2)cc1	inactive	inactive	inactive	inactive	inactive	inactive	inactive	inactive	–	–	–	–	–	–	–	–
COc1c(Br)cc(C2=C(C(=O)c3ccc(O)c(Br)c3)C(=O)O/C2=C\c2ccc(O)c(Br)c2)cc1Br	inactive	inactive	inactive	inactive	inactive	inactive	inactive	inactive	–	–	–	–	–	–	–	–
COc1c(Br)cc(C2=C(C(=O)c3ccc(O)cc3)C(=O)O/C2=C\c2cc(Br)c(O)c(Br)c2)cc1Br	inactive	inactive	inactive	inactive	inactive	inactive	inactive	inactive	–	–	–	–	–	–	–	–
O=C1O/C(=C\c2ccc(O)c(Br)c2)C(c2ccc(O)cc2)=C1C(=O)c1ccc(O)cc1	–	–	–	–	–	–	–	–	> 125	> 125	> 125	> 125	125	> 125	> 125	> 125
O=C1O/C(=C\c2ccc(O)cc2)C(c2cc(Br)c(O)c(Br)c2)=C1C(=O)c1cc(Br)c(O)c(Br)c1	–	–	–	–	–	–	–	–	7.81	7.81	125	7.81	7.81	125	> 125	7.81
O=C1O/C(=C\c2ccc(O)c(Br)c2)C(c2ccc(O)cc2)=C1C(=O)c1ccc(O)c(Br)c1	–	–	–	–	–	–	–	–	> 125	> 125	> 125	125	3.9	> 125	> 125	125
O=C1O/C(=C\c2ccc(O)c(Br)c2)C(c2ccc(O)c(Br)c2)=C1C(=O)c1cc(Br)c(O)c(Br)c1 [CADIOLIDE C]	–	–	–	–	–	–	–	–	3.9	3.9	125	3.9	3.9	125	> 125	3.9
O=C1O/C(=C\c2cc(Br)c(O)c(Br)c2)C(c2ccc(O)c(Br)c2)=C1C(=O)c1ccc(O)c(Br)c1	–	–	–	–	–	–	–	–	1.95	3.9	125	3.9	1.95	125	> 125	3.9
O=C1O/C(=C\c2ccc(O)cc2)C(c2ccc(O)cc2)=C1C(=O)c1ccc(O)cc1	–	–	–	–	–	–	–	–	125	62.5	125	125	62.5	> 125	62.5	62.5
O=C1O/C(=C\c2cc(Br)c(O)c(Br)c2)C(c2cc(Br)c(O)c(Br)c2)=C1C(=O)c1cc(Br)c(O)c(Br)c1 [CADIOLIDE B]	–	–	–	–	–	–	–	–	7.81	7.81	> 125	15.6	7.81	> 125	> 125	7.81

— ChEMBL document CHEMBL3585302, “Synthesis and antibacterial activities of cadiolides A, B and C and analogues” (Bioorg Med Chem, 2015)
